According to paper PMC7449315 (Journal for Immunotherapy of Cancer, 2020):

Assay: phase I trial: safety and tolerability
Assay type: in vivo, human
Outline: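 Fifteen patients were dosed orally twice daily (three per cohort, 100–800 mg). AEs, DLTs, physical exams, vital signs, ECGs and laboratory chemistry, hematology and coagulation were recorded from first dose to end of treatment. AEs were graded by the investigator using NCI CTCAE v4.03. DLTs were assessed in cycle 1 (days 1–28): grade ≥3 or immune-related non-hematologic events, and grade ≥4 hematologic events.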

NS(=O)(=O)[C@H]1CC[C@](F)(CC[C@H]2c3ccccc3-c3cncn32)CC1 [M4112]
Abdominal distension (100 mg two times per day (n=3)): 0 (0.0) n (%) | Abdominal pain (100 mg two times per day (n=3)): 0 (0.0) n (%) | Alanine aminotransferase increased (100 mg two times per day (n=3)): 0 (0.0) n (%) | Amylase increased (100 mg two times per day (n=3)): 0 (0.0) n (%) | Anemia of malignant disease (100 mg two times per day (n=3)): 0 (0.0) n (%) | Any AE (100 mg two times per day (n=3)): 3 (100) n (%) | Any SAE (100 mg two times per day (n=3)): 0 n (%) | Aspartate aminotransferase increased (100 mg two times per day (n=3)): 0 (0.0) n (%) | Blood alkaline phosphatase increased (100 mg two times per day (n=3)): 0 (0.0) n (%) | Blood creatine phosphokinase increased (100 mg two times per day (n=3)): 0 (0.0) n (%) | Blood creatinine increased (100 mg two times per day (n=3)): 0 (0.0) n (%) | Cough (100 mg two times per day (n=3)): 1 (33.3) n (%) | Decreased appetite (100 mg two times per day (n=3)): 1 (33.3) n (%) | Dehydration (100 mg two times per day (n=3)): 0 (0.0) n (%) | Diarrhea (100 mg two times per day (n=3)): 0 (0.0) n (%) | Dyspepsia (100 mg two times per day (n=3)): 2 (66.7) n (%) | Dysphagia (100 mg two times per day (n=3)): 1 (33.3) n (%) | Fatigue (100 mg two times per day (n=3)): 2 (66.7) n (%) | Fever (100 mg two times per day (n=3)): 0 (0.0) n (%) | Gamma-glutamyl transferase increased (100 mg two times per day (n=3)): 0 (0.0) n (%) | Hypercalcemia (100 mg two times per day (n=3)): 0 (0.0) n (%) | Lipase increased (100 mg two times per day (n=3)): 0 (0.0) n (%) | Lymphocyte count decreased (100 mg two times per day (n=3)): 0 (0.0) n (%) | Maculopapular rash (100 mg two times per day (n=3)): 1 (33.3) n (%) | Nausea (100 mg two times per day (n=3)): 1 (33.3) n (%) | Palmar-plantar erythrodysesthesia syndrome (100 mg two times per day (n=3)): 1 (33.3) n (%) | Platelet count decreased (100 mg two times per day (n=3)): 0 (0.0) n (%) | Tumor pain (100 mg two times per day (n=3)): 0 (0.0) n (%) | Vomiting (100 mg two times per day (n=3)): 2 (66.7) n (%) | Abdominal distension (200 mg two times per day (n=3)): 0 (0.0) n (%) | Abdominal pain (200 mg two times per day (n=3)): 0 (0.0) n (%) | Alanine aminotransferase increased (200 mg two times per day (n=3)): 0 (0.0) n (%) | Amylase increased (200 mg two times per day (n=3)): 0 (0.0) n (%) | Anemia of malignant disease (200 mg two times per day (n=3)): 0 (0.0) n (%) | Any AE (200 mg two times per day (n=3)): 3 (100) n (%) | Any SAE (200 mg two times per day (n=3)): 0 n (%) | Aspartate aminotransferase increased (200 mg two times per day (n=3)): 0 (0.0) n (%) | Blood alkaline phosphatase increased (200 mg two times per day (n=3)): 0 (0.0) n (%) | Blood creatine phosphokinase increased (200 mg two times per day (n=3)): 1 (33.3) n (%) | Blood creatinine increased (200 mg two times per day (n=3)): 0 (0.0) n (%) | Cough (200 mg two times per day (n=3)): 1 (33.3) n (%) | Decreased appetite (200 mg two times per day (n=3)): 0 (0.0) n (%) | Dehydration (200 mg two times per day (n=3)): 1 (33.3) n (%) | Diarrhea (200 mg two times per day (n=3)): 1 (33.3) n (%) | Dyspepsia (200 mg two times per day (n=3)): 0 (0.0) n (%) | Dysphagia (200 mg two times per day (n=3)): 0 (0.0) n (%) | Fatigue (200 mg two times per day (n=3)): 0 (0.0) n (%) | Fever (200 mg two times per day (n=3)): 1 (33.3) n (%) | Gamma-glutamyl transferase increased (200 mg two times per day (n=3)): 0 (0.0) n (%) | Hypercalcemia (200 mg two times per day (n=3)): 1 (33.3) n (%) | Lipase increased (200 mg two times per day (n=3)): 1 (33.3) n (%) | Lymphocyte count decreased (200 mg two times per day (n=3)): 1 (33.3) n (%) | Maculopapular rash (200 mg two times per day (n=3)): 0 (0.0) n (%) | Nausea (200 mg two times per day (n=3)): 1 (33.3) n (%) | Palmar-plantar erythrodysesthesia syndrome (200 mg two times per day (n=3)): 0 (0.0) n (%) | Platelet count decreased (200 mg two times per day (n=3)): 1 (33.3) n (%) | Tumor pain (200 mg two times per day (n=3)): 0 (0.0) n (%) | Vomiting (200 mg two times per day (n=3)): 1 (33.3) n (%) | Abdominal distension (400 mg two times per day (n=3)): 1 (33.3) n (%) | Abdominal pain (400 mg two times per day (n=3)): 1 (33.3) n (%) | Alanine aminotransferase increased (400 mg two times per day (n=3)): 1 (33.3) n (%) | Amylase increased (400 mg two times per day (n=3)): 1 (33.3) n (%) | Anemia of malignant disease (400 mg two times per day (n=3)): 1 (33.3) n (%) | Any AE (400 mg two times per day (n=3)): 3 (100) n (%) | Any SAE (400 mg two times per day (n=3)): 1 (33.3) n (%) | Aspartate aminotransferase increased (400 mg two times per day (n=3)): 0 (0.0) n (%) | Blood alkaline phosphatase increased (400 mg two times per day (n=3)): 0 (0.0) n (%) | Blood creatine phosphokinase increased (400 mg two times per day (n=3)): 1 (33.3) n (%) | Blood creatinine increased (400 mg two times per day (n=3)): 1 (33.3) n (%) | Cough (400 mg two times per day (n=3)): 1 (33.3) n (%) | Decreased appetite (400 mg two times per day (n=3)): 1 (33.3) n (%) | Dehydration (400 mg two times per day (n=3)): 0 (0.0) n (%) | Diarrhea (400 mg two times per day (n=3)): 0 (0.0) n (%) | Dyspepsia (400 mg two times per day (n=3)): 0 (0.0) n (%) | Dysphagia (400 mg two times per day (n=3)): 1 (33.3) n (%) | Fatigue (400 mg two times per day (n=3)): 1 (33.3) n (%) | Fever (400 mg two times per day (n=3)): 0 (0.0) n (%) | Gamma-glutamyl transferase increased (400 mg two times per day (n=3)): 0 (0.0) n (%) | Hypercalcemia (400 mg two times per day (n=3)): 1 (33.3) n (%) | Lipase increased (400 mg two times per day (n=3)): 0 (0.0) n (%) | Lymphocyte count decreased (400 mg two times per day (n=3)): 0 (0.0) n (%) | Maculopapular rash (400 mg two times per day (n=3)): 1 (33.3) n (%) | Nausea (400 mg two times per day (n=3)): 0 (0.0) n (%) | Palmar-plantar erythrodysesthesia syndrome (400 mg two times per day (n=3)): 1 (33.3) n (%) | Platelet count decreased (400 mg two times per day (n=3)): 0 (0.0) n (%) | Tumor pain (400 mg two times per day (n=3)): 1 (33.3) n (%) | Vomiting (400 mg two times per day (n=3)): 0 (0.0) n (%) | dose reductions due to AEs (one grade 3 diarrhea and one grade 3 rash after the DLT period) (600 mg two times per day): Two patients | Abdominal distension (600 mg two times per day (n=3)): 1 (33.3) n (%) | Abdominal pain (600 mg two times per day (n=3)): 1 (33.3) n (%) | Alanine aminotransferase increased (600 mg two times per day (n=3)): 0 (0.0) n (%) | Amylase increased (600 mg two times per day (n=3)): 1 (33.3) n (%) | Anemia of malignant disease (600 mg two times per day (n=3)): 1 (33.3) n (%) | Any AE (600 mg two times per day (n=3)): 3 (100) n (%) | Any SAE (600 mg two times per day (n=3)): 1 (33.3) n (%)
